{
  "source": "ChEMBL document CHEMBL1671691",
  "about": "(Antimicrob Agents Chemother, 2010)",
  "key": {"Influenza A virus [1]": {"system": "Influenza A virus", "test": "Antiviral activity against adamantane-, zanamivir-susceptible oseltamivir-resistant Influenza A virus (A/Georgia/20/2006(H1N1)) harboring neuraminidase H274Y mutant infected in MDCK cells assessed as inhibition of viral replication after 3 days by microscopic analysis using crystal violet stain", "format": "functional, organism-based", "procedure,_shortened": "(§1)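 Confluent MDCK-ATCC monolayers infected with virus diluted to give 15–45 plaques/well. Adsorption 1 h at 37°C without drug, then washed. Overlaid with 0.8% agarose in MEM containing drug plus TPCK-trypsin: 3 μg/ml for seasonal viruses, 2 μg/ml for 2009 A(H1N1). Incubated 3 days at 37°C, 5% CO2. Ethanol-fixed, crystal violet-stained, plaques counted. EC50 by curve fit; duplicates on three occasions, mean ± SD.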"}, "Influenza A virus [2]": {"system": "Influenza A virus", "test": "Antiviral activity against adamantane-resistant zanamivir-,oseltamivir-susceptible Influenza A virus (A/Washington/01/2007(H3N2)) harboring M2 S31N mutant infected in MDCK cells assessed as inhibition of viral replication after 3 days by microscopic analysis using crystal violet stain", "format": "functional, organism-based", "procedure,_shortened": "as §1"}, "Influenza A virus [3]": {"system": "Influenza A virus", "test": "Antiviral activity against oseltamivir-susceptible zanamivir-, adamantane-resistant Influenza A virus (A/Texas/12/2007 (clone)(H3N2)) harboring neuraminidase E119I mutant and harboring M2 S31N mutant infected in MDCK cells assessed as inhibition of viral replication after 3 days by microscopic analysis using crystal violet stain", "format": "functional, organism-based, Influenza A virus (A/Texas/12/2007(H3N2))"}, "Influenza A virus [4]": {"system": "Influenza A virus", "test": "Antiviral activity against adamantane-resistant zanamivir-,oseltamivir-susceptible Influenza A virus (A/Florida/01/2009(H3N2)) harboring M2 S31N mutant infected in MDCK cells assessed as inhibition of viral replication after 3 days by microscopic analysis using crystal violet stain", "format": "functional, organism-based", "procedure,_shortened": "as §1"}, "Influenza B virus [5]": {"system": "Influenza B virus", "test": "Antiviral activity against oseltamivir-susceptible zanamivir-, adamantane-resistant Influenza B virus B/Memphis/20/1996 harboring neuraminidase R152K mutant infected in MDCK cells assessed as inhibition of viral replication after 3 days by microscopic analysis using crystal violet stain", "format": "functional, cell-based, B/Memphis/20/96"}, "Influenza B virus [6]": {"system": "Influenza B virus", "test": "microbe, parasite or virus in culture", "details": "B/Memphis/20/96, MDCK, 72 h"}},
  "data": [
    {"smiles": "NC(=O)c1ncn([C@@H]2O[C@H](CO)[C@@H](O)[C@H]2O)n1", "note": "[RIBAVIRIN]", "values": [
      {"measurement": "EC50", "setting": "Influenza A virus [1]", "result": 19.7, "unit": "µM"},
      {"measurement": "EC50", "setting": "Influenza A virus [2]", "result": 35.6, "unit": "µM"},
      {"measurement": "EC50", "setting": "Influenza A virus [3]", "result": 46.7, "unit": "µM"},
      {"measurement": "EC50", "setting": "Influenza A virus [4]", "result": 20.9, "unit": "µM"},
      {"measurement": "EC50", "setting": "Influenza B virus [5]", "result": 25, "unit": "µM"},
      {"measurement": "EC50", "setting": "Influenza B virus [6]", "result": 13.9, "unit": "µM"}
    ]}
  ]
}
